Active and inactive are the calls of the source. No cut-off for these calls is given here.
Columns and labels:
U-251 = experiment: Growth inhibition of human U251 cells at 10 uM after 48 hrs by sulforhodamine B assay; format: functional
Outline: (§1)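 NCI-60 primary screen: cells given a single 10 µM dose under 48 h continuous exposure. Growth/viability estimated by sulforhodamine B protein assay. Reported as percent growth of treated cells (mean graph), expressed as percent growth inhibition.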

MDA-MB-468 = experiment: Growth inhibition of human MDA-MB-468 cells at 10 uM after 48 hrs by sulforhodamine B assay; format: functional; outline: as §1
[1] = Growth inhibition of human HCT15 cells at 10 uM after 48 hrs by sulforhodamine B assay; format: functional; details: HCT-15, 48 h, read-out: GI; outline: as §1
SNB-75 = experiment: Growth inhibition of human SNB75 cells at 10 uM after 48 hrs by sulforhodamine B assay; format: functional; details: for inhibition of growth at 10 µM: SNB-75, 48 h, read-out: GI; outline: as §1
K562 = experiment: Growth inhibition of human K562 cells at 10 uM after 48 hrs by sulforhodamine B assay; format: functional; details: for inhibition of growth at 10 µM: K562, 48 h, read-out: GI; outline: as §1
ACHN = experiment: Growth inhibition of human ACHN cells at 10 uM after 48 hrs by sulforhodamine B assay; format: functional; outline: as §1
T47D = experiment: Growth inhibition of human T47D cells at 10 uM after 48 hrs by sulforhodamine B assay; format: functional; details: read-out: GI; outline: as §1
CCRF-CEM = experiment: Growth inhibition of human CCRF-CEM cells at 10 uM after 48 hrs by sulforhodamine B assay; format: functional; details: read-out: GI; outline: as §1
[2] = Growth inhibition of human RPMI8226 cells at 10 uM after 48 hrs by sulforhodamine B assay; format: functional; details: RPMI-8226, 48 h, read-out: GI; outline: as §1
SK-MEL-5 = experiment: Growth inhibition of human SK-MEL-5 cells at 10 uM after 48 hrs by sulforhodamine B assay; format: functional; details: for inhibition of growth at 10 µM: SK-MEL-5, 48 h, read-out: GI; outline: as §1
UO-31 = experiment: (§2) Growth inhibition of human UO31 cells at 10 uM after 48 hrs by sulforhodamine B assay; format: functional; outline: as §1
[3] = (§3) Growth inhibition of human OVCAR4 cells at 10 uM after 48 hrs by sulforhodamine B assay; format: functional; details: OVCAR-4, 48 h, read-out: GI; outline: as §1
LOX IMVI = experiment: (§4) Growth inhibition of human LOXIMVI cells at 10 uM after 48 hrs by sulforhodamine B assay; format: functional; outline: as §1
[4] = Growth inhibition of human MOLT4 cells at 10 uM after 48 hrs by sulforhodamine B assay; format: functional; details: MOLT-4, 48 h, read-out: GI; outline: as §1
HCT-116 = experiment: (§5) Growth inhibition of human HCT116 cells at 10 uM after 48 hrs by sulforhodamine B assay; format: functional; outline: as §1
NCI-H522 = experiment: Growth inhibition of human NCI-H522 cells at 10 uM after 48 hrs by sulforhodamine B assay; format: functional; details: for inhibition of growth at 10 µM: NCI-H522, 48 h, read-out: GI; outline: as §1
[5] = Growth inhibition of human UACC62 cells at 10 uM after 48 hrs by sulforhodamine B assay; format: functional; details: UACC-62, 48 h, read-out: GI; outline: as §1
A498 = experiment: Growth inhibition of human A498 cells at 10 uM after 48 hrs by sulforhodamine B assay; format: functional; details: A498, 48 h, read-out: GI; outline: as §1
CAKI-1 = experiment: Growth inhibition of human CAKI-1 cells at 10 uM after 48 hrs by sulforhodamine B assay; format: functional; outline: as §1
Hs-578T = experiment: (§6) Growth inhibition of human Hs 578T cells at 10 uM after 48 hrs by sulforhodamine B assay; format: functional; outline: as §1
[6] = Growth inhibition of human HOP92 cells at 10 uM after 48 hrs by sulforhodamine B assay; format: functional; details: HOP-92, 48 h, read-out: GI; outline: as §1
HL-60(TB) = experiment: Growth inhibition of human HL-60(TB) cells at 10 uM after 48 hrs by sulforhodamine B assay; format: functional; details: HL-60, 48 h, read-out: GI
Outline: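 NCI-60 one-dose primary screen, HL-60(TB) within the leukemia subpanel. Single 10 µM concentration, 48 h continuous exposure. Growth estimated by sulforhodamine B protein assay. Percent growth of treated cells expressed as percentage growth inhibition (GI%).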

EKVX = experiment: (§7) Growth inhibition of human EKVX cells at 10 uM after 48 hrs by sulforhodamine B assay; format: functional; outline: as §1
IGROV-1 = experiment: Growth inhibition of human IGROV1 cells at 10 uM after 48 hrs by sulforhodamine B assay; format: functional; details: IGROV-1, 48 h, read-out: GI; outline: as §1
PC-3 = experiment: (§8) Growth inhibition of human PC3 cells at 10 uM after 48 hrs by sulforhodamine B assay; format: functional; outline: as §1
[7] = Antioxidant activity assessed as DPPH radical scavenging activity at 10^-3 M incubated for 30 mins by spectrophotometry; format: physicochemical; details: 0.5 h, 1000 µM
Outline: (§9)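 Compound at 10^-3 or 10^-4 M mixed with methanolic DPPH (0.1 mL of 1 mM stock; 3 mL total volume), shaken, kept in the dark 30 min at room temperature. Absorbance read at 517 nm. Scavenging (%) = (A_control − A_sample)/A_control × 100, where the control is DPPH in methanol alone. BHT served as reference antioxidant. Triplicate, mean ± SD of three independent experiments.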

[8] = as §2; format: functional; details: UO-31, 48 h, read-out: GI; outline: as §1
[9] = as §4; format: functional; details: LOX IMVI, read-out: GI; outline: as §1
[10] = as §5; format: functional; details: HCT-116, 48 h, read-out: GI; outline: as §1
[11] = Antioxidant activity assessed as DPPH radical scavenging activity at 10^-4 M incubated for 30 mins by spectrophotometry; format: physicochemical; details: 0.5 h, 100 µM; outline: as §9
[12] = as §6; format: functional; details: read-out: GI; outline: as §1
[13] = as §7; format: functional; details: read-out: GI; outline: as §1
[14] = as §8; format: functional; details: PC-3, 48 h, read-out: GI; outline: as §1
OVCAR-4 = experiment: as §3; format: functional; outline: as §1

SMILES | growth inhibition (GI) (U-251) | growth inhibition (GI) (MDA-MB-468) | inhibition of growth at 10 µM [1] | growth inhibition (GI) (ACHN) | inhibition of growth at 10 µM (T47D) | inhibition of growth at 10 µM (CCRF-CEM) | inhibition of growth at 10 µM [2] | inhibition of growth at 10 µM [3] | growth inhibition (GI) (LOX IMVI) | inhibition of growth at 10 µM [4] | inhibition of growth at 10 µM [5] | inhibition of growth at 10 µM (A498) | growth inhibition (GI) (CAKI-1) | inhibition of growth at 10 µM [6] | inhibition of growth at 10 µM (HL-60(TB)) | inhibition of growth at 10 µM (IGROV-1) | inhibition of growth at 10 µM (SNB-75) | inhibition of growth at 10 µM (K562) | inhibition of growth at 10 µM (SK-MEL-5) | inhibition of growth at 10 µM [8] | further results
CC1CCCc2c1nc1ncn3ncnc3c1c2-c1cccn1C (configuration not stated) | inactive | inactive | 6.3% | inactive | 11.8% | 10.3% | 12.2% | 6.1% | inactive | 20.4% | 8.3% | 5.7% | inactive | 10.1% | 8.5% | 7.9% | – | – | – | – | growth inhibition (GI) (SNB-75): inactive; growth inhibition (GI) (K562): inactive; growth inhibition (GI) (SK-MEL-5): inactive; growth inhibition (GI) (UO-31): inactive; growth inhibition (GI) (HCT-116): inactive; growth inhibition (GI) (NCI-H522): inactive; growth inhibition (GI) (Hs-578T): inactive; growth inhibition (GI) (EKVX): inactive; growth inhibition (GI) (PC-3): inactive
CCSc1nc(N)c2c(-c3cccn3C)c3c(nc2n1)C(C)CCC3 (configuration not stated) | – | – | 10.8% | – | 54.2% | 21.6% | 68.5% | 23.4% | – | 42.3% | 24.1% | 26.5% | – | 28.7% | 25.8% | 35.3% | 21.4% | 37.4% | 13.1% | 45.8% | inhibition of growth at 10 µM (U-251; U-251, 48 h, read-out: GI): 16.7%; inhibition of growth at 10 µM (MDA-MB-468; MDA-MB-468, 48 h, read-out: GI): 15.4%; inhibition of growth at 10 µM (ACHN; read-out: GI): 11.9%; inhibition (INH) [7]: 28%; inhibition of growth at 10 µM [9]: 12.9%; inhibition of growth at 10 µM [10]: 35.3%; inhibition (INH) [11]: 16%; inhibition of growth at 10 µM (NCI-H522): 33.8%; inhibition of growth at 10 µM (CAKI-1; CAKI-1, 48 h, read-out: GI): 21.7%; inhibition of growth at 10 µM [12]: 15.2%; inhibition of growth at 10 µM [13]: 34.1%; inhibition of growth at 10 µM [14]: 57.1%
CC1CCCc2c1nc1ncn(N)c(=N)c1c2-c1cccn1C (configuration not stated) | inactive | inactive | 13.4% | inactive | 17.5% | 30.1% | 38.6% | – | inactive | 29.2% | 16.9% | 14.6% | inactive | 11.3% | 11.6% | 12.4% | 10.7% | 18.3% | 10.5% | 7.3% | growth inhibition (GI) (OVCAR-4): inactive; inhibition of growth at 10 µM [10]: 11.7%; inhibition of growth at 10 µM (NCI-H522): 10.4%; inhibition of growth at 10 µM [12]: 10.7%; inhibition of growth at 10 µM [13]: 16.2%; inhibition of growth at 10 µM [14]: 20.4%
